For two compounds, IC50, inhibition and Activity results are on record in ChEMBL document CHEMBL4706504, “Hit-to-lead optimization of a latency-associated nuclear antigen inhibitor against Kaposi's sarcoma-associated herpesvirus infections” (Eur J Med Chem, 2020).

The source made the active and inactive calls. No cut-off for these calls is given here.

Assay [1] can be described thus: Inhibition of Kaposi's sarcoma herpesvirus C-terminal His-tagged oligomerization deficient LANA DBD (1008 to 1146 residues) K1055E/K1138S/K1140D/K1141D/R1039Q/R1040Q/A1121E/K1109A/D1110A mutant expressed in Escherichia coli BL21(DE3) assessed as inhibition of LANA interaction with fluorescently-labelled viral DNA LBS1 probe preincubated with LANA-DBD for 60 mins followed by addition of DNA probe and measured after 90 mins by flourescence polarization assay. Set-up: species or system Human gammaherpesvirus 8. The method, boiled down: (§1)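 FP competition of DNA binding, using the oligomerization-deficient LANA DBD mutant (aa 1008-1146, nine point mutations). Probes were LBS1, LBS2 or LBS3. Values are IC50 from the average of duplicates ± standard deviation.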

A short description of assay [2]: Inhibition of Kaposi's sarcoma herpesvirus C-terminal His-tagged oligomerization deficient LANA DBD (1008 to 1146 residues) K1055E/K1138S/K1140D/K1141D/R1039Q/R1040Q/A1121E/K1109A/D1110A mutant expressed in Escherichia coli BL21(DE3) assessed as inhibition of LANA interaction with fluorescently-labelled viral DNA LBS2 probe preincubated with LANA-DBD for 60 mins followed by addition of DNA probe and measured after 90 mins by flourescence polarization assay. The arrangement: species or system Human gammaherpesvirus 8. The method, boiled down:
as §1

The test system of assay [3] is Human gammaherpesvirus 8. Briefly: Inhibition of Kaposi's sarcoma herpesvirus C-terminal His-tagged oligomerization deficient LANA DBD (1008 to 1146 residues) K1055E/K1138S/K1140D/K1141D/R1039Q/R1040Q/A1121E/K1109A/D1110A mutant expressed in Escherichia coli BL21(DE3) assessed as inhibition of LANA interaction with 5'-Dy682-labeled viral DNA LBS1 probe at 500 uM preincubated with LANA-DBD for 60 mins followed by addition of DNA probe and measured after 30 mins by Electrophoretic mobility shift assay. The note with it: time 90.0 min. (A gel shift assay detects complexes by their altered migration in electrophoresis.)

Assay [4] in a line: Inhibition of Kaposi's sarcoma herpesvirus C-terminal His-tagged oligomerization deficient LANA DBD (1008 to 1146 residues) K1055E/K1138S/K1140D/K1141D/R1039Q/R1040Q/A1121E/K1109A/D1110A mutant expressed in Escherichia coli BL21(DE3) assessed as inhibition of LANA interaction with fluorescently-labelled viral DNA LBS3 probe preincubated with LANA-DBD for 60 mins followed by addition of DNA probe and measured after 90 mins by flourescence polarization assay. Set-up: species or system Human gammaherpesvirus 8. The method, boiled down:
as §1

Assay [5] can be described thus: Inhibition of Kaposi's sarcoma herpesvirus C-terminal His-tagged oligomerization deficient LANA DBD (1008 to 1146 residues) K1055E/K1138S/K1140D/K1141D/R1039Q/R1040Q/A1121E/K1109A/D1110A mutant expressed in Escherichia coli BL21(DE3) assessed as inhibition of LANA interaction with 5'-Dy682-labeled viral DNA LBS1 probe preincubated with LANA-DBD for 60 mins followed by addition of DNA probe and measured after 30 mins by Electrophoretic mobility shift assay. The arrangement: species or system Human gammaherpesvirus 8.

The test system of assay [6] is Human gammaherpesvirus 8. Briefly: Inhibition of Kaposi's sarcoma herpesvirus wild type LANA CTD (934 to 1162 residues) expressed in Escherichia coli BL21 (DE3) assessed as inhibition of LANA interaction with 5'-Dy682-labeled viral DNA LBS1 probe at 250 uM preincubated with LANA CTD for 60 mins followed by addition of DNA probe and measured after 30 mins by Electrophoretic mobility shift assay. The note with it: time 90.0 min.

Assay [7] concerns Human gammaherpesvirus 8. Briefly: Inhibition of Kaposi's sarcoma herpesvirus C-terminal His-tagged oligomerization deficient LANA DBD (1008 to 1146 residues) K1055E/K1138S/K1140D/K1141D/R1039Q/R1040Q/A1121E/K1109A/D1110A mutant expressed in Escherichia coli BL21(DE3) assessed as inhibition of LANA interaction with 5'-Dy682-labeled viral DNA LBS1+2 probe at 62.5 uM preincubated with LANA-DBD for 60 mins followed by addition of DNA probe and measured after 30 mins by Electrophoretic mobility shift assay. The note with it: time 90.0 min. The method, boiled down: (§2)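 EMSA with the LANA DBD mutant as a dose-dependent test against higher-order complexes. Combined probes were LBS1+2 and LBS2+1+3. Inhibition was judged from loss of the LANA-DNA complex band.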

The test system of assay [8] is Human gammaherpesvirus 8. Briefly: Inhibition of Kaposi's sarcoma herpesvirus C-terminal His-tagged oligomerization deficient LANA DBD (1008 to 1146 residues) K1055E/K1138S/K1140D/K1141D/R1039Q/R1040Q/A1121E/K1109A/D1110A mutant expressed in Escherichia coli BL21(DE3) assessed as inhibition of LANA interaction with 5'-Dy682-labeled viral DNA LBS1+2+3 probe at 125 uM preincubated with LANA-DBD for 60 mins followed by addition of DNA probe and measured after 30 mins by Electrophoretic mobility shift assay. The note with it: time 90.0 min. In outline: as §2

Assay [9] is described as follows: Inhibition of Kaposi's sarcoma herpesvirus wild type LANA CTD (934 to 1162 residues) expressed in Escherichia coli BL21 (DE3) assessed as inhibition of LANA interaction with 5'-Dy682-labeled viral DNA LBS1 probe preincubated with LANA CTD for 60 mins followed by addition of DNA probe and measured after 30 mins by Electrophoretic mobility shift assay. The arrangement: species or system Human gammaherpesvirus 8. In outline: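 GST-tagged KSHV LANA CTD (aa934-1162), wild type and unmutated, binding an LBS1 probe in EMSA. Compounds were first screened at a single fixed final concentration, then run in a dose-response EMSA. LANA-DNA complex (upper) band intensities were normalized to 0-100% inhibition. IC50 came from a four-parameter dose-response fit.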

The test system of assay [10] is Human gammaherpesvirus 8. Briefly: Binding affinity to Kaposi's sarcoma herpesvirus C-terminal His-tagged oligomerization deficient LANA DBD (1008 to 1146 residues) K1055E/K1138S/K1140D/K1141D/R1039Q/R1040Q/A1121E/K1109A/D1110A mutant expressed in Escherichia coli BL21(DE3) at 500 uM by STD-NMR analysis.

`Cc1ccc2cncc(-n3cc(-c4ccc(C(=O)O)cc4)nn3)c2c1`: the IC50 in assay [1] turned out to be 9 µM; in [2], 8 µM; in assay [4], 8 µM; in assay [5] it was 53 µM; in [9] it was 60 µM. Also, in the assay on Human gammaherpesvirus 8 [3], the inhibition came out at 100%. Further, the inhibition entry with Human gammaherpesvirus 8 [6], in the assay on Human gammaherpesvirus 8 [7] and with Human gammaherpesvirus 8 [8] was “Active” throughout. Also, the outcome with Human gammaherpesvirus 8 [10] was Active.

For `O=C(O)c1ccc(-c2cn(-c3cccnc3)nn2)cc1`, the 50% inhibitory concentration (IC50) was 20 µM in assay [1]; 17 µM in assay [2]; 19 µM in [4]; 426 µM in [5]; 435 µM in assay [9]. For the same compound, the inhibition in the assay on Human gammaherpesvirus 8 [3] is 82%. In addition, the inhibition entry with Human gammaherpesvirus 8 [6] is “inactive”.

By IC50 is commonly meant the point on the concentration scale where inhibition reaches its midpoint. The term inhibition denotes the drop in the measured response relative to a control, in per cent.
